Tests used:
[1] = Aqueous kinetic solubility of the compound in pH 7.4 PBS buffer; type: physicochemical
Liver microsome [2] = assay: Metabolic stability in rat liver microsomes assessed as compound remaining at 10 uM after 30 mins; type: ADME; details: 0.5 h
Summary of the method: (§1)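 Compound at 10 µM was incubated for 30 min with liver microsomes (H = human, R = rat). Stability was expressed as percent of compound remaining.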

[3] = target: T1, Retinol-binding protein 4 (Homo sapiens, UniProt P02753)
Liver microsome [4] = assay: Metabolic stability in human liver microsomes assessed as compound remaining at 10 uM after 30 mins; type: ADME; details: 0.5 h; summary of the method: as §1
[5] = target: T1, Retinol-binding protein 4; remark: listed apart in the source
Cytochrome P450 3A4 = Cytochrome P450 3A4 (Homo sapiens, UniProt P08684); assay: Inhibition of CYP3A4 (unknown origin)
Cytochrome P450 3A4, sequence (P08684 whole entry): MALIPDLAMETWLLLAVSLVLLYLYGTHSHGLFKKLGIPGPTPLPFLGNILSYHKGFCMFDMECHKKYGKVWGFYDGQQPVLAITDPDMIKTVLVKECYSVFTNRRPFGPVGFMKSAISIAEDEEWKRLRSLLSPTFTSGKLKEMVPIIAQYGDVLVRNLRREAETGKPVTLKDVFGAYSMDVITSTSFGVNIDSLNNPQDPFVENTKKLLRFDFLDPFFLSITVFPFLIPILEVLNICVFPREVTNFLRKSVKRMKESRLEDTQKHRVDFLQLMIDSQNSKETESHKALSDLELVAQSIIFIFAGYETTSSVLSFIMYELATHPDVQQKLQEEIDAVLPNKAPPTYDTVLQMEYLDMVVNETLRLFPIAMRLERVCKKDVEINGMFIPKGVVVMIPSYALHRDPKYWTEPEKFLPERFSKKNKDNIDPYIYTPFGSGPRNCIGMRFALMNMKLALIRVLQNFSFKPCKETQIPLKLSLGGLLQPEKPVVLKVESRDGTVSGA

Cytochrome P450 2D6 = Cytochrome P450 2D6 (Homo sapiens, UniProt P10635); assay: Inhibition of CYP2D6 (unknown origin)
Cytochrome P450 2D6, sequence (P10635 whole entry): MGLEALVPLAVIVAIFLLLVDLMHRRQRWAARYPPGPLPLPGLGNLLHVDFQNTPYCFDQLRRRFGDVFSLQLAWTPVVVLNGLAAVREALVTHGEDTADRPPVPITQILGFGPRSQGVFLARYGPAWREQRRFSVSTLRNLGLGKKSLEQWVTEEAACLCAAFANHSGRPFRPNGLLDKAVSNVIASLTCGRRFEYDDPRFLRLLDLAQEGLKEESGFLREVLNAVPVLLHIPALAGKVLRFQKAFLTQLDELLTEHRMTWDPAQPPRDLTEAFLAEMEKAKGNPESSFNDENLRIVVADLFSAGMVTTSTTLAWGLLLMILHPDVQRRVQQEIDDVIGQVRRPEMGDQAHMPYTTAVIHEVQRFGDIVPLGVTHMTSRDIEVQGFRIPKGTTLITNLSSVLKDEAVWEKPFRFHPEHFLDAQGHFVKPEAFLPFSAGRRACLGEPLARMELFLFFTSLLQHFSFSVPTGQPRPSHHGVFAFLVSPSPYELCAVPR

Cytochrome P450 2C9 = Cytochrome P450 2C9 (Homo sapiens, UniProt P11712); assay: Inhibition of CYP2C9 (unknown origin)
Cytochrome P450 2C9, sequence (P11712 whole entry): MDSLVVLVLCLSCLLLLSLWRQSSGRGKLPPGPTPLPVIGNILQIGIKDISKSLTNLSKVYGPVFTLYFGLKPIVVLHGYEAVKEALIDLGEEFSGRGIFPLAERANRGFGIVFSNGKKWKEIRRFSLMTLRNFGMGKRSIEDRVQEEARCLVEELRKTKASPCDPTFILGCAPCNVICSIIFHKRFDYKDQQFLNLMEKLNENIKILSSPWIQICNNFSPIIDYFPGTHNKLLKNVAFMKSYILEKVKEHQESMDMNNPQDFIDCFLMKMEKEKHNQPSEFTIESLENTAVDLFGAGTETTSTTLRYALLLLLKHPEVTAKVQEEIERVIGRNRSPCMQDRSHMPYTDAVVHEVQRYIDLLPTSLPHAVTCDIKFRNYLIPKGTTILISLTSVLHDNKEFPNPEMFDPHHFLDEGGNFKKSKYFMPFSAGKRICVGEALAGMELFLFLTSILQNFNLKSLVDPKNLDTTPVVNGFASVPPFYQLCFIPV

Cytochrome P450 2C19 = Cytochrome P450 2C19 (Homo sapiens, UniProt P33261); assay: Inhibition of CYP2C19 (unknown origin)
Cytochrome P450 2C19, sequence (P33261 whole entry): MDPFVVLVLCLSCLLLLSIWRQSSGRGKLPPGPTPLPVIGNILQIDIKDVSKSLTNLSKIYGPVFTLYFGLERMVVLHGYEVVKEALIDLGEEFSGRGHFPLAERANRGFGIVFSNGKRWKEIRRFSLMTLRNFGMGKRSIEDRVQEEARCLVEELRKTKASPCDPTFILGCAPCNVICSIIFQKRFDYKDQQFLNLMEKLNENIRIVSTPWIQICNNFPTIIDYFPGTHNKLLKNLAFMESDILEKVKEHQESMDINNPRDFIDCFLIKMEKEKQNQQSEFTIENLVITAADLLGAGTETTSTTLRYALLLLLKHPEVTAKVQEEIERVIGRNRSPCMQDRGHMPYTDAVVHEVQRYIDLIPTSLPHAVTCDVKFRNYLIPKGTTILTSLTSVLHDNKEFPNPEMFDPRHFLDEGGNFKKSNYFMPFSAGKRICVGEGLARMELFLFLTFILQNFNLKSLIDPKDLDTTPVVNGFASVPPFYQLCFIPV

[6] = Cmax in Sprague-Dawley rat plasma at 5 mg/kg, po; type: ADME, organism-based; set-up: dose 5 mg/kg, route oral
Summary of the method: (§2)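 Groups of three drug-naive adult male Sprague-Dawley rats. Dosing was iv at 0.5 mg/kg once on day 0, or po at 5 mg/kg once on day 0 or once daily from day 0 to day 6. Cmax is the maximum observed plasma concentration. Pre-dose plasma was also sampled on day 6, and urine was collected 0–48 h after iv dosing.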

[7] = AUClast in Sprague-Dawley rat plasma at 0.5 mg/kg, iv; type: ADME, organism-based; set-up: time 0 - last, dose 0.5 mg/kg, route intravenous
Summary of the method: (§3)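 Single intravenous dose of 0.5 mg/kg given on day 0 to a group of three drug-naive adult male Sprague-Dawley rats. Compound was measured in plasma over time, and urine was collected from 0 to 48 h. AUClast runs from 0 to the last quantifiable time point; AUC(0–inf) is extrapolated to infinity. Values are group means.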

in vivo [8] = details: Sprague-Dawley, rat, plasma, iv, 0.5 mg/kg
in vivo [9] = details: Sprague-Dawley, rat, plasma, po, 5 mg/kg
[10] = AUClast in Sprague-Dawley rat plasma at 5 mg/kg, po; type: ADME, organism-based; set-up: time 0 - last, dose 5 mg/kg, route oral
Summary of the method: (§4)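 Oral dosing at 5 mg/kg in groups of three drug-naive adult male Sprague-Dawley rats, given either once on day 0 or once daily from day 0 to day 6. Plasma was sampled after the day 0 or day 6 dose. AUClast runs from 0 to the last quantifiable point; AUC(0–inf) is extrapolated to infinity. Values are means.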

[11] = Apparent half-life of the terminal phase of elimination in Sprague-Dawley rat plasma at 5 mg/kg, po; type: ADME, organism-based; set-up: dose 5 mg/kg, route oral; details: read-out: betat1/2(app) (converted)
Summary of the method: (§5)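 Adult male Sprague-Dawley rats, drug-naive, three per group. Plasma levels gave the terminal-phase half-life. Bioavailability F = (AUCINF po × dose iv) ÷ (AUCINF iv × dose po), using a 0.5 mg/kg iv reference group.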

[12] = AUC (0 to infinity) in Sprague-Dawley rat plasma at 5 mg/kg, po; type: ADME, organism-based; set-up: time infinity, dose 5 mg/kg, route oral; summary of the method: as §4
[13] = Apparent half-life of the terminal phase of elimination in Sprague-Dawley rat plasma at 0.5 mg/kg, iv; type: ADME, organism-based; set-up: dose 0.5 mg/kg, route intravenous; details: read-out: betat1/2(app) (converted)
Summary of the method: (§6)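 Three drug-naive adult male Sprague-Dawley rats per group, given a single iv dose on day 0. Compound was measured in plasma over time. Parameters were derived from the plasma concentration–time curve: terminal-phase half-life, total body clearance, and steady-state volume of distribution. Urine was also collected from 0 to 48 h.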

[14] = Cmax in Sprague-Dawley rat plasma at 0.5 mg/kg, iv; type: ADME, organism-based; set-up: dose 0.5 mg/kg, route intravenous; summary of the method: as §2
[15] = Oral bioavailability in Sprague-Dawley rat plasma at 5 mg/kg; type: ADME, organism-based; summary of the method: as §5
[16] = Volume of distribution at steady state in Sprague-Dawley rat plasma at 0.5 mg/kg, iv; type: ADME, organism-based; set-up: dose 0.5 mg/kg, route intravenous; details: read-out: Vdss; summary of the method: as §6
[17] = AUC (0 to infinity) in Sprague-Dawley rat plasma at 0.5 mg/kg, iv; type: ADME, organism-based; set-up: time infinity, dose 0.5 mg/kg, route intravenous; summary of the method: as §3
[18] = Clearance in Sprague-Dawley rat plasma at 0.5 mg/kg, iv; type: ADME, organism-based; set-up: dose 0.5 mg/kg, route intravenous; summary of the method: as §6

| SMILES | Kinetic_solubility [1] [µM] | Stability (Liver microsome [2]) [%] | IC50 [3] [µM] | Stability (Liver microsome [4]) [%] | IC50 [5] [µM] | other results |
| --- | --- | --- | --- | --- | --- | --- |
| O=C(O)c1cc(Cl)ccc1NC(=O)N1C[C@H]2C[C@@H](c3ccccc3C(F)(F)F)C[C@H]2C1 | 60 | 87 | […] | 89 | – | – |
| O=C(NS(=O)(=O)C1CC1)c1ccccc1NC(=O)N1CCC(c2ccccc2C(F)(F)F)CC1 | – | – | 0.244 | – | 5.31 | – |
| CN(CCOc1ccc(Cl)cc1C(C)(C)C)C(=O)Nc1ccccc1C(=O)O | – | – | > 3 | – | – | – |
| CS(=O)(=O)c1ccc(NC(=O)N2C[C@H]3C[C@@H](c4ccccc4C(F)(F)F)C[C@H]3C2)c(C(=O)O)c1 | > 100 | 100 | 0.163 | 100 | 1.55 | IC50 (Cytochrome P450 3A4): 42 µM; IC50 (Cytochrome P450 2D6): > 100 µM; IC50 (Cytochrome P450 2C9): 8.7 µM; IC50 (Cytochrome P450 2C19): 32 µM |
| O=C(O)c1cnccc1NC(=O)N1C[C@H]2C[C@@H](c3ccccc3C(F)(F)F)C[C@H]2C1 | 29 | 82 | 0.0187 | 81 | 0.179 | IC50 (Cytochrome P450 3A4): < 0.046 µM; IC50 (Cytochrome P450 2D6): > 100 µM; IC50 (Cytochrome P450 2C9): 5.6 µM; IC50 (Cytochrome P450 2C19): 2.1 µM |
| O=C(O)CCC(=O)N1CCC(c2ccccc2C(F)(F)F)CC1 | – | – | > 3 | – | – | – |
| O=C(O)[C@H](NC(=O)N1C[C@H]2C[C@@H](c3ccccc3C(F)(F)F)C[C@H]2C1)c1ccccc1 | – | – | 1.32 | – | 8.34 | – |
| Cc1cc(NC(=O)N2C[C@H]3C[C@@H](c4ccccc4C(F)(F)F)C[C@H]3C2)c(C(=O)O)cn1 | 93 | 76 | – | 71 | – | IC50 (Cytochrome P450 3A4): 1.1 µM; IC50 (Cytochrome P450 2D6): > 100 µM; IC50 (Cytochrome P450 2C9): 1 µM; IC50 (Cytochrome P450 2C19): 12 µM |
| O=C(O)c1ccccc1NC(=O)N1CC2(C1)CN(c1ccccc1C(F)(F)F)C2 | – | – | > 3 | – | – | – |
| O=C(O)CC(=O)N1CCC(c2ccccc2C(F)(F)F)CC1 | – | – | 1.47 | – | – | – |
| O=C(O)c1cccnc1NC(=O)N1C[C@H]2C[C@@H](c3ccccc3C(F)(F)F)C[C@H]2C1 | 82 | 81 | > 3 | 83 | – | IC50 (Cytochrome P450 3A4): > 100 µM; IC50 (Cytochrome P450 2D6): > 100 µM; IC50 (Cytochrome P450 2C9): 27 µM; IC50 (Cytochrome P450 2C19): 33 µM |
| O=C(O)[C@@H](NC(=O)N1C[C@H]2C[C@@H](c3ccccc3C(F)(F)F)C[C@H]2C1)c1ccccc1 | – | – | 0.124 | – | 0.829 | – |
| O=C(O)c1cnncc1NC(=O)N1C[C@H]2C[C@@H](c3ccccc3C(F)(F)F)C[C@H]2C1 | > 100 | 61 | 0.024 | 97 | 0.121 | IC50 (Cytochrome P450 3A4): 12 µM; IC50 (Cytochrome P450 2D6): > 100 µM; IC50 (Cytochrome P450 2C9): 17 µM; IC50 (Cytochrome P450 2C19): 6 µM |
| CN(CCOc1ccccc1C(F)(F)F)C(=O)Nc1ccccc1C(=O)O | – | – | 1.9 | – | 2.65 | – |
| O=C(O)c1ccccc1NC(=O)N1C[C@H]2C[C@H](c3ccccc3C(F)(F)F)C[C@H]2C1 | – | – | > 3 | – | – | – |
| CN(CCOc1ccccc1C(C)(C)C)C(=O)Nc1ccccc1C(=O)O | – | – | – | 1.1 | – | – |
| CN(CCOc1ccc(F)cc1C(C)(C)C)C(=O)Nc1ccccc1C(=O)O | – | – | 0.141 | 3.2 | – | – |

| SMILES | Kinetic_solubility [1] [µM] | Stability (Liver microsome [2]) [%] | IC50 [3] [µM] | Stability (Liver microsome [4]) [%] | IC50 [5] [µM] | other results |
| --- | --- | --- | --- | --- | --- | --- |
| O=C(O)c1ccccc1NC(=O)N1CCC(c2ccccc2C(F)(F)F)CC1 | 57 | 85 | – | 3 | – | IC50 (Cytochrome P450 2D6): 100 µM; IC50 (Cytochrome P450 2C9): > 100 µM; IC50 (Cytochrome P450 2C19): 52 µM |
| O=C(O)C(=O)N1CCC(c2ccccc2C(F)(F)F)CC1 | – | – | 0.234 | – | 3.13 | – |
| O=C(O)c1ccccc1NC(=O)N1CCC2(CCc3ccccc32)CC1 | – | – | 3.76 | – | – | – |
| O=C(O)c1cc(F)ccc1NC(=O)N1C[C@H]2C[C@@H](c3ccccc3C(F)(F)F)C[C@H]2C1 | 55 | 100 | 0.0888 | 57 | 0.285 | IC50 (Cytochrome P450 3A4): 53 µM; IC50 (Cytochrome P450 2D6): > 100 µM; IC50 (Cytochrome P450 2C9): 0.33 µM; IC50 (Cytochrome P450 2C19): 31 µM |
| C[C@H](NC(=O)N1C[C@H]2C[C@@H](c3ccccc3C(F)(F)F)C[C@H]2C1)C(=O)O | – | – | 1.48 | – | – | – |
| COc1ccc(NC(=O)N2C[C@H]3C[C@@H](c4ccccc4C(F)(F)F)C[C@H]3C2)c(C(=O)O)c1 | 34 | 72 | 0.17 | 89 | – | IC50 (Cytochrome P450 3A4): 8 µM; IC50 (Cytochrome P450 2D6): > 100 µM; IC50 (Cytochrome P450 2C9): 13 µM; IC50 (Cytochrome P450 2C19): 75 µM |
| O=C(O)c1ccccc1NC(=O)N1C[C@@H]2[C@H](C1)[C@@H]2c1ccccc1C(F)(F)F | – | – | > 3 | – | – | – |
| O=C(O)c1ccccc1NC(=O)N1CCc2ccccc2CC1 | – | – | > 3 | – | – | – |
| O=C(O)c1ccccc1NC(=O)N1C[C@H]2C[C@@H](c3ccccc3C(F)(F)F)C[C@H]2C1 | 55 | 75 | 0.0727 | 100 | 0.294 | Cmax [6]: 7830 ng/mL; AUC(0-t) [7]: 13200 ng·h/mL; Tmax (in vivo [8]): 4.98 min; IC50 (Cytochrome P450 3A4): 28 µM; Tmax (in vivo [9]): 0.33 h; AUC(0-t) [10]: 62100 ng·h/mL; half-life [11]: 7.6 h; IC50 (Cytochrome P450 2D6): > 100 µM; IC50 (Cytochrome P450 2C9): 0.34 µM; AUC(0-inf) [12]: 63000 ng·h/mL; half-life [13]: 10.3 h; Cmax [14]: 2940 ng/mL; bioavailability [15]: 44%; Vd [16]: 0.523 L/kg; IC50 (Cytochrome P450 2C19): 29 µM; AUC(0-inf) [17]: 14300 ng·h/mL; clearance [18]: 0.588 mL/min/kg |
| O=C(O)c1ccccc1NC(=O)N1C[C@@H]2[C@H](C1)[C@H]2c1ccccc1C(F)(F)F | – | – | > 3 | – | – | – |
| O=C(O)c1ccccc1NC(=O)N1CC(Oc2ccccc2C(F)(F)F)C1 | – | – | 1.44 | – | – | – |
| C[C@@H](NC(=O)N1C[C@H]2C[C@@H](c3ccccc3C(F)(F)F)C[C@H]2C1)C(=O)O | – | – | > 3 | – | – | – |
| O=C(NS(=O)(=O)c1ccccc1)c1ccccc1NC(=O)N1CCC(c2ccccc2C(F)(F)F)CC1 | – | – | > 3 | – | – | – |
| O=C(O)C1CCCN1C(=O)N1CCC(c2ccccc2C(F)(F)F)CC1 (racemic) | – | – | > 3 | – | – | – |
| CS(=O)(=O)NC(=O)c1ccccc1NC(=O)N1CCC(c2ccccc2C(F)(F)F)CC1 | – | – | 0.298 | – | – | – |
| O=C(O)c1ccccc1NC(=O)N1CC(c2ccccc2C(F)(F)F)C1 | – | – | > 3 | – | 8.38 | – |

— ChEMBL document CHEMBL3351344 (J Med Chem, 2014)
